In publication PMC6525014 (Journal of labelled compounds & radiopharmaceuticals, 2019):

How the values were obtained:
[1] = Metabolic stability in pooled human liver microsomes; format: in vitro ADME; conditions: for half-life at 1 μM: human, pooled human liver microsomes, pH 7.4
Method in brief: (§1)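 Pooled liver microsomes (CD-1 mouse, SD rat or human) at 0.5 mg/mL, with 1 μM test compound, 1.7 mM β-NADPH and 3.3 mM MgCl2 in 0.1 M phosphate pH 7.4, 37°C, DMSO <0.1% final. Samples at 0, 5, 10, 15, 30, 45, 60 min were quenched in cold acetonitrile with internal standard. Parent remaining measured by negative-ion MRM LC–MS/MS. t1/2 from ln(remaining) versus time. Controls: no-NADPH, verapamil.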

[2] = Metabolic stability in pooled CD-1 mouse liver microsomes; format: in vitro ADME; conditions: for half-life at 1 μM: CD-1, mouse, pooled mouse liver microsomes, pH 7.4
Method in brief: as §1

[3] = Metabolic stability in pooled SD rat liver microsomes; format: in vitro ADME; conditions: for half-life at 1 μM: SD, rat, pooled rat liver microsomes, pH 7.4
Method in brief: as §1

obese mice = conditions: earlier work of the authors; cited from earlier work

Structure (SMILES) | half-life at 1 μM [1] [h] | half-life at 1 μM [2] [h] | half-life at 1 μM [3] [h] | stability relative to amlexanox ([3]; rat liver microsomes) | effects in obese mice (obese mice) | more unmetabolized amlexanox remaining compared to d2-amlexanox ([1]; human liver microsomes, after 60 min) | more unmetabolized amlexanox remaining compared to d2-amlexanox ([2]; mice liver microsomes, after 60 min)
[2H]CC([2H])(C)c1ccc2oc3nc(N)c(C(=O)O)cc3c(=O)c2c1 (stereo not shown) [Compound 5, 2-Amino-5-oxo-7-(propan-2-yl-1,2-d2)-5H-chromeno[2,3-b]pyridine-3-carboxylic acid] | > 1 | > 1 | > 1 | more stable than amlexanox (1) |  |  | 
CC(C)c1ccc2oc3nc(N)c(C(=O)O)cc3c(=O)c2c1 [Compound 1, amlexanox] | > 1 | > 1 | > 1 |  | weight loss in obese mice, improved insulin sensitivity, and reduced hepatic steatosis and inflammation | about 8% | about 8%
